Values after ≈ are worked out from the molar mass of the structure shown. Active and inactive are the calls of the source. The rule behind the calls is not given here.
Legend:
[1] = Selectivity index, ratio of IC50 for CHO cells to IC50 for chloroquine-sensitive Plasmodium falciparum NF54; type: toxicity; settings: hamster, read-out: Ratio IC50
How it was run: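 Selectivity index = IC50 CHO / IC50 PfNF54.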

[2] = Metabolic stability in Balb/c mouse liver microsomes assessed as compound remaining at 1 uM in presence of NADPH after 30 mins by LC-MS/MS analysis; type: ADME, microsome; settings: read-out: Stability
How it was run: (§1)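 Mouse and human liver microsomes; % compound remaining after 30 min.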

[3] = tested on: Plasmodium falciparum; experiment: Anti-plasmodial activity against chloroquine-sensitive Plasmodium falciparum NF54 by [3H]-hypoxanthine incorporation assay; type: functional
How it was run: (§2)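 P. falciparum asexual blood-stage growth inhibition by [3H]hypoxanthine incorporation; chloroquine and artesunate run as reference drugs in every experiment; IC50 given as mean of ≥2 independent experiments.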

[4] = tested on: CHO; experiment: Cytotoxicity against CHO cells after by MTT assay; type: cell-based; settings: Cricetulus griseus
[5] = tested on: Plasmodium falciparum; experiment: Ratio of IC50 for chloroquine-sensitive Plasmodium falciparum NF54 after 24 hrs to IC50 for chloroquine-sensitive Plasmodium falciparum NF54 after 72 hrs; type: functional
[6] = Metabolic stability in human liver microsomes assessed as compound remaining at 1 uM in presence of NADPH after 30 mins by LC-MS/MS analysis; type: ADME, microsome; settings: read-out: Stability; how it was run: as §1
[7] = tested on: Plasmodium falciparum; experiment: Anti-plasmodial activity against multidrug resistant Plasmodium falciparum K1 by [3H]-hypoxanthine incorporation assay; type: functional; how it was run: as §2
[8] = Kinetic solubility of the compound in FaSSIF at pH 6.5 after 2 hrs by shake flask method; type: physicochemical; settings: read-out: Kinetic_solubility
[9] = tested on: Plasmodium berghei; experiment: Antimalarial activity against GFP-fused Plasmodium berghei ANKA liver stage infected in HuH7 cells pretreated for 1 hr followed by parasite infection after 48 hrs by luciferase reporter gene assay; type: functional, cell-based; settings: Huh-7
[10] = tested on: Plasmodium berghei; experiment: Antimalarial activity against GFP-fused Plasmodium berghei ANKA liver stage infected in HuH7 cells pretreated for 1 hr followed by parasite infection at 1 uM after 48 hrs by luciferase reporter gene assay; type: functional, cell-based
[11] = tested on: Huh-7; experiment: Cytotoxicity against human HuH7 cells at 1 to 10 uM after 48 hrs by Alamarblue assay; type: cell-based; settings: huh-7, 48 h
[12] = tested on: Plasmodium falciparum; experiment: Anti-plasmodial activity against chloroquine-sensitive Plasmodium falciparum NF54 late 4/5 stage gametocytes assessed as reduction in ATP levels after 24 hrs by BacTiter-Glo reagent based bioluminescence assay; type: functional; settings: NF54, 24 h
[13] = tested on: Plasmodium falciparum; experiment: Ratio of IC50 for chloroquine-sensitive Plasmodium falciparum NF54 early 2/3 stage gametocytes to IC50 for chloroquine-sensitive Plasmodium falciparum NF54 late 4/5 stage gametocytes; type: functional
How it was run: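 Early (stage II/III) and late (stage IV/V) gametocytes tested in parallel luciferase reporter assays; stage preference = EG IC50/LG IC50.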

[14] = tested on: Ferriprotoporphyrin IX; experiment: Inhibition of beta hematin formation in water/NP40/DMSO solution after 5 hrs
[15] = tested on: Plasmodium falciparum; experiment: Anti-plasmodial activity against chloroquine-sensitive Plasmodium falciparum NF54 late 4/5 stage gametocytes after 48 hrs by luciferin-luciferase reaction based bioluminescence assay; type: functional; settings: NF54, 48 h
[16] = tested on: Plasmodium berghei; experiment: Antimalarial activity against GFP-fused Plasmodium berghei ANKA infected in mouse assessed as reduction in parasitemia at 50 mg/kg, po administered once daily for 4 days by flow cytometry relative to control; type: functional; parameters: scale not given: the % may be the effect or the level left
How it was run: (§3)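 P. berghei-infected mice, 3 per group. Compound formulated in 90/10 Tween80/ethanol (v/v), diluted 10-fold with water, given orally once daily at 4, 24, 48 and 72 h post-infection. Outcomes: % parasitemia reduction versus untreated control, mean survival days, and cured/infected. Mice with <40% reduction euthanized on day 4.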

[17] = tested on: Plasmodium berghei; experiment: Antimalarial activity against GFP-fused Plasmodium berghei ANKA infected in mouse assessed as mouse mean survival days at 50 mg/kg, po administered once daily for 4 days; type: functional
How it was run: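 P. berghei-infected mice (n=3 per dose) dosed orally once daily on 4 consecutive days at 4, 24, 48 and 72 h after infection; compound in 90/10 Tween80/ethanol (v/v) diluted 10-fold with water. Read-outs were % parasitemia reduction, mean survival time in days and cure; mice with <40% parasitemia reduction euthanized on day 4.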

[18] = tested on: Ferriprotoporphyrin IX; experiment: Inhibition of beta hematin formation in ring stage of chloroquine-sensitive Plasmodium falciparum NF54 assessed as increase in free heme level after 36 hrs by UV-vis spectra analysis
How it was run: (§4)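 Synchronized ring-stage parasites treated with increasing drug concentrations, then cellular fractionation. Free haem and haemozoin quantified as iron (fg/cell) and compared with untreated control; significance by p-values; parasite survival overlaid.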

[19] = tested on: Ferriprotoporphyrin IX; experiment: Inhibition of beta hematin formation in ring stage of chloroquine-sensitive Plasmodium falciparum NF54 assessed as decrease in haemozoin level after 36 hrs by UV-vis spectra analysis; how it was run: as §4
[20] = tested on: Plasmodium berghei; experiment: Antimalarial activity against GFP-fused Plasmodium berghei ANKA infected in mouse assessed as protection against parasitemia at 50 mg/kg, po administered once daily for 4 days measured 30 days post infection by light microscopy; type: functional, organism-based; how it was run: as §3

CN1CCC(Nc2cc(-c3ccc(C(F)(F)F)cc3)c(C#N)c3nc4ccccc4n23)CC1
selectivity ratio [1]: 14 | remaining at 0.5 h, 1 µM [2]: 63% | IC50 [3]: 440 nM | IC50 [4]: 5980 nM | Ratio IC50 [5]: <1.5 | remaining at 0.5 h, 1 µM [6]: 75% | IC50 [7]: 1000 nM | solubility kinetic at 2 h [8]: < 5 µM

COc1cc(NC(C)CCCN)c2ncccc2c1 (centres undefined) [PRIMAQUINE]
IC50 [9]: 8420 nM

N#Cc1c(-c2ccc(C(F)(F)F)cc2)cc(NCCN2CCC(O)C2)n2c1nc1ccccc12 (centres undefined)
selectivity ratio [1]: 153 | remaining at 0.5 h, 1 µM [2]: 51% | IC50 [3]: 40 nM | IC50 [4]: 6120 nM | Ratio IC50 [5]: 18 | IC50 [7]: 30 nM | solubility kinetic at 2 h [8]: < 5 µM

N#Cc1c(-c2ccc(C(F)(F)F)cc2)cc(NC2CCNCC2)n2c1nc1ccccc12
selectivity ratio [1]: 46 | Activity [10]: Active | Activity [11]: Non-Toxic | IC50 [12]: 1160 nM | remaining at 0.5 h, 1 µM [2]: 65% | IC50 [3]: 360 nM | IC50 [4]: 16500 nM | Ratio IC50 [13]: 1.6 | remaining at 0.5 h, 1 µM [6]: 99% | IC50 [9]: 3310 nM | IC50 [7]: 820 nM

N#Cc1c(-c2ccc(C(F)(F)F)cc2)cc(NCCn2ccnc2)n2c1nc1ccccc12
selectivity ratio [1]: 27 | Activity [11]: Non-Toxic | IC50 [12]: 1020 nM | IC50 [3]: 390 nM | IC50 [4]: 10500 nM | Ratio IC50 [13]: 1.1 | Ratio IC50 [5]: 1.5 - 2 | IC50 [14]: < 45000 nM | IC50 [7]: 790 nM

O=C1C(O)=C([C@H]2CC[C@H](c3ccc(Cl)cc3)CC2)C(=O)c2ccccc21 [ATOVAQUONE]
IC50 [9]: 1 nM

CCNCCNc1cc(-c2ccc(C(F)(F)F)cc2)c(C#N)c2nc3ccccc3n12
selectivity ratio [1]: 13 | Activity [11]: Non-Toxic | remaining at 0.5 h, 1 µM [2]: 97% | IC50 [4]: 1560 nM | Ratio IC50 [13]: 2.4 | Ratio IC50 [5]: <1.5 | IC50 [14]: < 45000 nM | remaining at 0.5 h, 1 µM [6]: 84% | IC50 [15]: 620 nM | solubility kinetic at 2 h [8]: < 5 µM

CCNCCNc1cc(C2CCCCC2)c(C#N)c2nc3ccccc3n12
selectivity ratio [1]: 7 | Activity [11]: Non-Toxic | IC50 [12]: 460 nM | remaining at 0.5 h, 1 µM [2]: 42% | IC50 [3]: 470 nM | IC50 [4]: 3190 nM | Ratio IC50 [13]: 3.3 | IC50 [7]: 670 nM | solubility kinetic at 2 h [8]: 10 µM (≈ 3.61 µg/mL)

CCNCCNc1cc(-c2cccc(F)c2)c(C#N)c2nc3ccccc3n12
selectivity ratio [1]: 13 | Activity [11]: Non-Toxic | IC50 [12]: 3630 nM | remaining at 0.5 h, 1 µM [2]: 100% | IC50 [3]: 380 nM | IC50 [4]: 5180 nM | Ratio IC50 [13]: 1.2 | Ratio IC50 [5]: <1.5 | remaining at 0.5 h, 1 µM [6]: 89% | IC50 [7]: 1000 nM | Activity [16]: 61% | solubility kinetic at 2 h [8]: 25 µM (≈ 9.34 µg/mL) | MSD [17]: 24 days

CCNCCNc1cc(-c2cccc(C(F)(F)F)c2)c(C#N)c2nc3ccccc3n12
selectivity ratio [1]: 28 | Activity [11]: Non-Toxic | IC50 [12]: 490 nM | IC50 [3]: 210 nM | IC50 [4]: 5920 nM | Ratio IC50 [13]: 1.6 | IC50 [7]: 340 nM

CCNCCNc1cc(-c2ccc(F)cc2)c(C#N)c2nc3ccccc3n12
selectivity ratio [1]: 35 | Activity [11]: Non-Toxic | IC50 [12]: 1770 nM | IC50 [3]: 330 nM | IC50 [4]: 11500 nM | Ratio IC50 [13]: 2.1 | IC50 [7]: 540 nM

CCc1nc(N)nc(N)c1-c1ccc(Cl)cc1 [PYRIMETHAMINE]
Ratio IC50 [5]: 6

CCN(CC)CCCC(C)Nc1cc(-c2ccc(C(F)(F)F)cc2)c(C#N)c2nc3ccccc3n12 (centres undefined)
selectivity ratio [1]: 4 | Activity [11]: Non-Toxic | IC50 [12]: 3020 nM | remaining at 0.5 h, 1 µM [2]: 32% | IC50 [3]: 690 nM | IC50 [4]: 2910 nM | Ratio IC50 [13]: 0.7 | Ratio IC50 [5]: <1.5 | remaining at 0.5 h, 1 µM [6]: 53% | IC50 [7]: 400 nM | solubility kinetic at 2 h [8]: 85 µM (≈ 42 µg/mL)

CCNCCNc1cc(-c2ccc(Cl)c(Cl)c2)c(C#N)c2nc3ccccc3n12
selectivity ratio [1]: 14 | Activity [11]: Non-Toxic | IC50 [12]: 590 nM | remaining at 0.5 h, 1 µM [2]: 65% | inhibition [18]: Dose-dependent effect | IC50 [3]: 110 nM | IC50 [4]: 1550 nM | Ratio IC50 [13]: 1.2 | IC50 [14]: < 45000 nM | remaining at 0.5 h, 1 µM [6]: 60% | inhibition [19]: Dose-dependent effect | IC50 [7]: 120 nM

CCNCCNc1c(C)c(-c2ccc(C(F)(F)F)cc2)c(C#N)c2nc3ccccc3n12
Activity [10]: Active | Activity [11]: Non-Toxic | IC50 [12]: 2570 nM | remaining at 0.5 h, 1 µM [2]: 80% | IC50 [3]: 1280 nM | Ratio IC50 [13]: 0.8 | remaining at 0.5 h, 1 µM [6]: 85% | IC50 [9]: 2850 nM | solubility kinetic at 2 h [8]: < 5 µM

CCNCCNc1cc(C2CCCC2)c(C#N)c2nc3ccccc3n12
selectivity ratio [1]: 5 | Activity [11]: Non-Toxic | IC50 [12]: 670 nM | IC50 [3]: 830 nM | IC50 [4]: 3770 nM | Ratio IC50 [13]: 1.7 | IC50 [7]: 820 nM

CCNCCNc1cc(-c2ccc(C(F)(F)F)cc2)c(C#N)c2nc3cccc(Cl)c3n12
selectivity ratio [1]: 5 | remaining at 0.5 h, 1 µM [2]: 93% | IC50 [3]: 140 nM | IC50 [4]: 1630 nM | remaining at 0.5 h, 1 µM [6]: 89% | IC50 [7]: 260 nM | Activity [16]: 85% | solubility kinetic at 2 h [8]: 10 µM (≈ 4.58 µg/mL) | MSD [17]: 7 days | Activity [20]: inactive

CCNCCNc1cc(-c2ccc(C(F)(F)F)cc2)c(C#N)c2nc3cc(Cl)ccc3n12
selectivity ratio [1]: 362 | Activity [11]: Non-Toxic | remaining at 0.5 h, 1 µM [2]: 75% | IC50 [3]: 30 nM | IC50 [4]: 8710 nM | Ratio IC50 [13]: 1.1 | Ratio IC50 [5]: 1.5 - 2 | IC50 [14]: < 45000 nM | remaining at 0.5 h, 1 µM [6]: 87% | IC50 [7]: 30 nM | IC50 [15]: 820 nM

Reference: ChEMBL document CHEMBL3994624, “Antimalarial Pyrido[1,2-a]benzimidazoles: Lead Optimization, Parasite Life Cycle Stage Profile, Mechanistic Evaluation, Killing Kinetics, and in Vivo Oral Efficacy in a Mouse Model” (J Med Chem, 2017)
